Experimental data taken from ChEMBL document CHEMBL3826888, “New naphthalene derivatives and isoquinoline alkaloids from Ancistrocladus cochinchinensis with their anti-proliferative activity on human cancer cells” (Bioorg Med Chem Lett, 2016).
pIC50: −log10 of the molar value. Converted amounts (≈) assume the structure as drawn.

Key:
[1] = test system: Lu1; assay: Antiproliferative activity against human Lu1 cells assessed as cell death at 20 ug/ml after 3 days by sulforhodamine B assay relative to control; format: functional
In short: (§1)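 Human cancer cell lines HL-60 (promyelocytic leukemia), LU-1 (lung carcinoma) and SK-MEL-2 (melanoma) were screened by sulforhodamine B assay, with each sample at a single concentration of 20 µg/mL. The read-out was percentage cell death; samples giving over 50% death went on to dose-response testing. Ellipticine was the positive control throughout.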

[2] = test system: SK-MEL-2; assay: Antiproliferative activity against human SK-MEL-2 cells assessed as cell death at 20 ug/ml after 3 days by sulforhodamine B assay relative to control; format: functional; in short: as §1
[3] = Antiproliferative activity against human HL60 cells assessed as cell death at 20 ug/ml after 3 days by sulforhodamine B assay relative to control; format: functional, HL-60; in short: as §1
[4] = test system: Plasmodium falciparum; assay: Antiparasitic activity against Plasmodium falciparum K1; format: functional, organism-based
[5] = test system: Trypanosoma brucei brucei; assay: Antitrypanosomal activity against Trypanosoma brucei brucei TC221; format: functional, organism-based
[6] = Antiproliferative activity against human HL60 cells after 3 days by sulforhodamine B assay relative to control; format: functional, cell-based; details: HL-60, 72 h
In short: (§2)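 SRB cell-proliferation assay on human cancer cell lines. Each sample was first screened at a single concentration of 20 µg/mL. Samples causing over 50% cell death then went to a dose-dependent study to derive IC50 in µg/mL. Ellipticine served as positive control throughout.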

[7] = test system: SK-MEL-2; assay: Antiproliferative activity against human SK-MEL-2 cells after 3 days by sulforhodamine B assay relative to control; format: functional, cell-based; details: SK-MEL-2, 72 h; in short: as §2
[8] = test system: Lu1; assay: Antiproliferative activity against human Lu1 cells after 3 days by sulforhodamine B assay relative to control; format: functional, cell-based; details: Lu1, 72 h; in short: as §2
[9] = test system: Plasmodium falciparum; assay: Antiparasitic activity against Plasmodium falciparum NF54 after 48 hrs by [3H]-hypoxanthine incorporation assay; format: functional, organism-based

SMILES	Activity [1] [%]	Activity [2] [%]	Activity [3] [%]	also measured
Cc1cc(O[C@@H]2O[C@H](CO[C@@H]3OC[C@](O)(CO)[C@H]3O)[C@@H](O)[C@H](O)[C@H]2O)c2c(O)cccc2c1	<50	<50	<50	
COc1cc(O)ccc1O[C@@H]1O[C@H](COC(=O)c2cc(OC)c(O)c(OC)c2)[C@@H](O)[C@H](O)[C@H]1O	<50	<50	<50	
COc1cc(O)c2c(c1-c1c(C)cc(OC)c3c(OC)cccc13)C[C@H](C)N[C@H]2C (stereo in doubt; form 2)				pIC50 [4]: 7.52
COc1cc(C)c(-c2ccc(O)c3c2C[C@@H](C)N[C@@H]3C)c2cccc(O)c12 [DIONCOPHYLLINE C]				EC50 [5]: 4200 nM
COc1cc(O)cc2cc(CO)nc(C)c12	<50	<50	<50	
Cc1cc(O)c2c(c1)[C@H](O[C@@H]1O[C@H](CO[C@@H]3O[C@H](CO)[C@@H](O)[C@H](O)[C@H]3O)[C@@H](O)[C@H](O)[C@H]1O)CCC2=O	<50	<50	<50	
COc1cc(O)c2c(c1-c1c(C)cc(OC)c3c(OC)cccc13)C[C@H](C)N[C@H]2C (stereo in doubt; form 1)				pIC50 [4]: 7.15
COc1cc(O)c(-c2c(C)cc(OC)c3c(OC)cccc23)c2c1[C@@H](C)N[C@@H](C)C2	>50	>50	>50	IC50 [6]: 5 µg/mL (≈ 12.3 µM); IC50 [7]: 6.8 µg/mL (≈ 16.7 µM); IC50 [8]: 6.5 µg/mL (≈ 16 µM)
COc1cccc2c(-c3ccc4c(c3O)[C@@H](C)N[C@H](C)C4)c(C)cc(OC)c12 [DIONCOPHYLLINE A]				EC50 [5]: 3400 nM
COc1cc(O)c(-c2c(C)cc(O)c3c(OC)cccc23)c2c1[C@@H](C)N(C)[C@@H](C)C2				pIC50 ([4]; Plasmodium falciparum, K1): 7.10
COc1cc(C)cc2ccc(-c3ccc4c(c3O)[C@@H](C)N[C@H](C)C4)c(O)c12				EC50 [5]: 2600 nM
COc1cc([C@H]2OC[C@H]3[C@@H]2CO[C@H]3c2cc(OC)c(O[C@@H]3O[C@H](CO)[C@@H](O)[C@H](O)[C@H]3O)c(OC)c2)cc(OC)c1O	<50	<50	<50	
COc1cc(O[C@@H]2O[C@H](CO)[C@@H](O)[C@H](O)[C@H]2O)cc2cc(CO)nc(C)c12	<50	<50	<50	
COc1cccc2c(-c3ccc4c(c3O)[C@@H](C)N[C@H](C)C4)c(C)c(-c3c(C)c(-c4ccc5c(c4O)[C@@H](C)N[C@H](C)C5)c4cccc(OC)c4c3O)c(O)c12				pIC50 [9]: 8.85
